# How the values were obtained:
# Type in all cases: functional
# Oryctolagus cuniculus [1] = species on record: Oryctolagus cuniculus; experiment: Tested for the concentration that causes 50% relaxation when contraction in rabbit aorta was induced by 3 x 10 E -8 M of U-46619.
# How it was run: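 Rabbit thoracic aorta strips held at 37 °C in oxygenated (95% O2/5% CO2) bicarbonate salt solution with dextrose, resting tension 1.5 g, equilibrated 1 h. Isometric tension recorded via force transducer. Once contraction to 3×10^-8 M U-46619 plateaued, compound added cumulatively. Concentration giving 50% relaxation of maximal U-46619-induced tension change obtained by regression of concentration–relaxation curve.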
# Oryctolagus cuniculus [2] = species on record: Oryctolagus cuniculus; experiment: Tested for the concentration that cause 50% inhibition of the maximum aggregation with rabbit platelet-rich plasma induced by 2.5 x 10 E -6 M of U-46619
# How it was run: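 Rabbit blood drawn from carotid artery into 3.18% trisodium citrate (1/10 volume). PRP from 300 g spin for 15 min; PPP from 1000g spin for 20 min, used as 100% transmission reference. PRP warmed 2 min at 37 °C, compound or vehicle added, 2 min later 2.5×10^-6 M U-46619. Turbidimetric (Born) aggregometry; IC50 as 50% inhibition of maximum aggregation.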
# [3] = Selectivity index is the […] between the IC50 values in the aggregation and contraction assays
# How it was run: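 Index for τ-receptor computed as […] between IC50 in rabbit PRP aggregation (2.5×10^-6 M U-46619) and IC50 for relaxing rabbit aorta contracted by 3×10^-8 M U-46619.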
Compound,IC50 (Oryctolagus cuniculus [1]) [µM],IC50 (Oryctolagus cuniculus [2]) [µM],Selectivity index [3]
CC(C)c1ccc2c(CCCCNS(=O)(=O)c3ccccc3)cc(S(=O)(=O)O)c-2cc1,1.1,> 100,> 91
CC(C)c1ccc2c(/C=C/C(=O)O)cc(CCCCNS(=O)(=O)c3ccccc3)c-2cc1,16,> 100,> 6
CC(C)c1ccc2c(CCCNS(=O)(=O)c3ccccc3)cc(C(=O)O)c-2cc1,14,> 100,> 7
O=C(O)COc1ccc(CCNS(=O)(=O)c2ccccc2)cc1 [SULOTROBAN],1.3,7.1,5
CC(C)c1ccc2c(CCNS(=O)(=O)c3ccccc3)cc(C(=O)O)c-2cc1,14,> 100,> 7
CC(C)c1ccc2c(CCCCCNS(=O)(=O)c3ccccc3)cc(C(=O)O)c-2cc1,3.4,> 100,> 29
CC(C)c1ccc2c(CCCCNS(=O)(=O)c3ccccc3)cc(CC(=O)O)c-2cc1,3,> 100,> 33
CC(C)c1ccc2c(CCCCNS(=O)(=O)c3ccccc3)cc(C(=O)O)c-2cc1,1.6,> 100,> 63

# Compounds with a lower IC50 (Oryctolagus cuniculus [1]), results first:
IC50 (Oryctolagus cuniculus [1]) [µM],IC50 (Oryctolagus cuniculus [2]) [µM],Compound,Selectivity index [3]
0.15,> 100,CC(C)c1ccc2c(CCCCNS(=O)(=O)c3ccc(Cl)cc3)cc(C(=O)O)c-2cc1,> 667
0.023,8.7,CC(C)c1ccc2c(CCCCNS(=O)(=O)c3ccc(Cl)cc3)cc(S(=O)(=O)O)c-2cc1,378
0.097,64,COc1ccc(S(=O)(=O)NCCCCc2cc(S(=O)(=O)O)c3ccc(C(C)C)ccc2-3)cc1,660
0.43,> 100,COc1ccc(S(=O)(=O)NCCCCc2cc(C(=O)O)c3ccc(C(C)C)ccc2-3)cc1,> 233
